GRIN3A LBD mod: modulates the human NR3A ligand-binding domain; actives 2.5% (n = 340,000); NR3A LBD differential scanning fluorimetry, Tm shift; 0% = protein alone, 100% = glycine-bound protein; AID 1259313; Tm shift relative to glycine control, % at 25 µM;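 active = melting temperature shift of at least 10% of the positive control shift, at one fixed dose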
pPAFAH inh: inhibitors of human plasma PAF acetylhydrolase (pPAFAH); Q13093; recombinant pPAFAH, FP-rhodamine probe fluorescence polarization; inhibition, % at 3.39 µM; actives 1.5% (n = 330,000); AID 463082;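 active = inhibition above the mean inhibition across the screen plus 3 SD, cut at about 25% in these data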;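 note: inhibitors block binding of the rhodamine activity-based probe so polarization drops; 0% = enzyme with DMSO and 100% = wells lacking pPAFAH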
Target sequence (Q13093 whole entry, looked up): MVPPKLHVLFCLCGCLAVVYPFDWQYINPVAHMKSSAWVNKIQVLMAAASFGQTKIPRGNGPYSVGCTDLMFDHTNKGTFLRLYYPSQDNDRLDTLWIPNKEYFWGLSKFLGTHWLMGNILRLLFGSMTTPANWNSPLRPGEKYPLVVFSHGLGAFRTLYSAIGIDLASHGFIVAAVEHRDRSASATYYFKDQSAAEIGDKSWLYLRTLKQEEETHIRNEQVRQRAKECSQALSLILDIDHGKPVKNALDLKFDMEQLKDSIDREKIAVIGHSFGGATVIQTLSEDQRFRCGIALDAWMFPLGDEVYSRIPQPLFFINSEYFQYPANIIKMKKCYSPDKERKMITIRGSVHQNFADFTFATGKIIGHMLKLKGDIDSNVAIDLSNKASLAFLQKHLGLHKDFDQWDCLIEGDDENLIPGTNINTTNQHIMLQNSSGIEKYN
PAFAH1B3 inh: PAFAH1B3 (human) inhibition | Q15102 | recombinant PAFAH1B3, FP-rhodamine probe, fluorescence polarization | inhibition, % at 3.39 µM | actives 0.28% (n = 340,000) | AID 492972;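 active = inhibition above the screen-wide average of all tested compounds plus 3 SD, cut at about 25% in these data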;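 note: 0% = enzyme with DMSO only and 100% = wells lacking PAFAH1B3 protein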
PAFAH2 inh: PAFAH2 (human) inhibition; AID 492956; Q99487; inhibition, % at 3.39 µM; actives 0.99% (n = 340,000); recombinant PAFAH2, FP-rhodamine activity probe, fluorescence polarization;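 active = inhibition above the mean over all tested compounds plus 3 SD, cut at about 30% in these data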;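 note: inhibitors block probe labeling of enzyme so polarization drops; 0% = enzyme with DMSO and 100% = wells lacking PAFAH2 protein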
PAFAH1B2 FP inh: inhibitors of human PAFAH1B2; actives 1.2% (n = 340,000); recombinant PAFAH1B2, FP-rhodamine activity probe, fluorescence polarization; AID 492953; inhibition, % at 3.39 µM; P68402;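 active = inhibition above the mean of all tested compounds plus 3 SD, cut at about 24% in these data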;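 note: 0% = enzyme with DMSO and 100% = wells lacking PAFAH1B2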
UCH37 DUB inh: blocks the human deubiquitinase UCH37 | actives 0.33% (n = 330,000) | inhibition, % (no concentration beside the values) | Q9Y5K5 | purified proteasome/UCH37, Ub-AMC cleavage fluorescence | AID 588478;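 active = mean inhibition over replicate wells above about 20%, limit read from the data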;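 note: 0% = compound-free wells with enzyme and 100% = wells lacking proteasome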
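Material: human UCH37 enzyme supplied as purified proteasome complex / Amount: 0.15 nM proteasome as dispensed / Buffer or medium: pH 7.4 Tris-HCl (50 mM) with ovalbumin, ATP-MgCl2, DTT / Times: preincubation 30 min, reaction 25 min, room temperature / Technique: AMC fluorescence from Ub-AMC cleavage, excitation 355 nm, emission 460 nm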
Numbers without * were called inactive; i = inactive; . = no result shown. Hits are enriched below; roughly 4.8% of the tested compounds scored in any of these assays.

SMILES | GRIN3A LBD mod | pPAFAH inh | PAFAH1B3 inh | PAFAH2 inh | PAFAH1B2 FP inh | UCH37 DUB inh
Cc1cc(C)cc(N(CC(=O)NCc2ccco2)C(=O)CCC(=O)Nc2ccccn2)c1 | 17.4* | . | 11.5 | 6.8 | -1.2 | 2.4
O=C(Cc1ccccc1)NN=Cc1ccccn1 | . | . | . | . | . | 1.4
CCOC(=O)c1ccc2nc(NC(=O)c3cccs3)sc2c1 | 42.4* | -0.2 | -14.3 | -12.2 | -1.7 | 0.4
Cc1ccc(/C=N/NC(=O)c2ccc(C(=O)N/N=C/c3ccc(C)s3)o2)s1 | 28.3* | -1.2 | -6.4 | -35.2 | -0.8 | .
COc1ccc(-c2[nH]c(-c3ccccc3)nc2SCC(=O)Nc2nccs2)cc1 | -5.5 | 15.8 | 9.5 | -2.9 | 10.5 | 1.0
COc1ccc2oc(C(=O)Nc3nc(C)cs3)c(C)c2c1 | 19.5* | -0.3 | 1.2 | 0.9 | -2.5 | -118.3
Cc1cc(C)c2oc(C(=O)Nc3ccc(S(=O)(=O)N4CCC(C)CC4)cc3)cc(=O)c2c1 | 0.1 | -3.9 | 0.8 | -5.4 | 4.5 | -0.9
COc1cc(OC)cc(C(=O)Nc2ccc(C(=O)Nc3ccccc3OC)cc2)c1 | 34.7* | -3.6 | -6.1 | -7.1 | -5.7 | -3.5
CCN(CC)Cc1c(C(=O)N/N=C/c2cccc(OCc3cccc(Cl)c3)c2)nnn1-c1nonc1N | 12.5* | 2.5 | -15.7 | -17.9 | -8.4 | .
COc1cc(/C=N/NC(=O)c2ccncc2)ccc1OCC(=O)Nc1ccccc1 | -10.4 | -3.7 | 8.2 | -1.4 | 3.5 | .
COCCn1c(SCC(=O)N2CCC(C)CC2)nc2c(c1=O)SCC2 | 11.1* | -1.1 | 1.9 | 5.2 | 7.8 | 4.5
O=C(C[n+]1ccccc1)NN=Cc1ccccc1C(F)(F)F | . | . | . | . | . | 5.1
N#Cc1c(N=Cc2ccc(-c3ccc(C(=O)O)c(Cl)c3)o2)sc2c1CCCC2 | . | . | . | . | . | 15.1
CN1CCN(S(=O)(=O)c2ccc(NC(=O)Nc3cccc(Cl)c3)cc2)CC1 | 14.2* | -13.4 | 8.2 | -29.0 | -5.4 | 1.9
O=C(CCSc1ccccc1)NC1CCCC1 | -2.2 | 0.6 | 4.9 | -7.0 | 8.7 | 3.6
S=c1[nH]nc(COc2ccccc2)n1N=C/C=C/c1ccco1 | . | . | . | . | . | 11.4
Cc1ccc(CNC(=O)Cn2c(=O)c3sccc3n(Cc3ccc([N+](=O)[O-])cc3)c2=O)cc1 | 30.6* | 0.0 | -8.0 | -16.6 | -11.6 | .
CCCCN1CC(COCc2ccccc2)Oc2cccc(Oc3ccc(OC)cc3)c2S1(=O)=O (centres undefined) | -2.4 | . | 3.0 | -6.9 | 2.0 | .
COc1cc(/C=C/c2nc3ccccc3c(=O)[nH]2)cc(Cl)c1O | 26.8* | -2.8 | -2.9 | -7.2 | 5.0 | 6.7
COc1cccc(C(=O)NCC(C)(C)SCc2ccc(F)cc2)c1 | 10.0* | 8.5 | 5.5 | -6.0 | 6.8 | 5.4
COc1cc(C)c2occ(C(C)=NO)c2c1 | . | . | . | . | . | -0.7
O=C(CCC(=O)Nc1ccc(F)cc1)NN=Cc1ccc(O)cc1 | . | . | . | . | . | 2.0
O=C(COC(=O)c1nc(Cl)ccc1Cl)Nc1ccccc1OC(F)F | 2.1 | 10.5 | 3.8 | -2.5 | 2.8 | 0.4
CC(C)=CCc1cc(-c2oc3cc(O)cc(O)c3c(=O)c2O)ccc1O | 21.2* | 34.0* | 26.2* | -8.4 | 12.6 | 7.9
O=C(Nc1ccccc1O)c1ccc(NS(=O)(=O)c2cccc3cccnc23)cc1 | 19.7* | 10.9 | 3.5 | -4.8 | -7.0 | .
SMILES | GRIN3A LBD mod | pPAFAH inh | PAFAH1B3 inh | PAFAH2 inh | PAFAH1B2 FP inh | UCH37 DUB inh
Cc1cccc(NS(=O)(=O)c2ccc3[nH]c(=O)cc(C(=O)O)c3c2)c1 | -0.7 | 5.3 | 0.0 | 0.5 | 5.0 | .
Cc1ccc(C)c(S(=O)(=O)c2c(N)n(N=Cc3ccco3)c3nc4ccccc4nc23)c1 | . | . | . | . | . | -83.8
Cc1ccc(NC(=O)CSc2ccc(C(N)=O)cc2[N+](=O)[O-])cc1C | 6.2 | 1.4 | 1.8 | -0.6 | -0.4 | 5.4
C/C(=N\NC(=O)c1ccc(C)cc1C)c1ccc2c(c1)OCO2 | -0.4 | -0.2 | 4.2 | -6.2 | 1.8 | .
CCCNC(=S)Nc1cc2oc3ccccc3c2cc1OC | 17.9* | -0.3 | 2.3 | 8.3 | -1.3 | 1.7
O=C(CSc1nc2ccccc2s1)NCc1cc([N+](=O)[O-])ccc1O | -8.4 | 10.7 | 1.5 | 6.2 | 28.6* | 2.6

From PubChem
